The source made the active and inactive calls. No cut-off for these calls is given here.
Tests used:
[1] = target: Proto-oncogene tyrosine-protein kinase Src (Mus musculus) (UniProt P05480); experiment: Inhibition of Src signaling pathway in mouse BV2 cells assessed as suppression of LPS-induced NO release at […] preincubated for 1 hr followed by LPS addition measured after 24 hrs relative to control by Griess assay; format: cell-based; details: BV-2
[2] = target: Proto-oncogene tyrosine-protein kinase Src (Mus musculus, UniProt P05480); experiment: Inhibition of Src in mouse BV2 cells assessed as suppression of LPS-induced NO release preincubated for 1 hr followed by LPS addition measured after 24 hrs by Griess assay; format: cell-based, BV-2
Outline: (§1)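 BV-2 cells in DMEM/10% FBS, plated at 5×10^3 per well. After 24 h, treated at 100, 50, 10, 5, 1 and 0.1 µM; 1 h later LPS 300 ng/mL added. After another 24 h, nitrite in the medium measured by Griess assay.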

[3] = target: Proto-oncogene tyrosine-protein kinase Src (Rattus norvegicus) (UniProt Q9WUD9); experiment: Inhibition of Src in Sprague-Dawley rat primary mixed mesecephalic neuron/glial cells assessed as suppression of LPS-induced IL-1beta expression at 10 uM preincubated for 1 hr followed by LPS challenge measured after 5 hrs by ELISA
Outline: (§2)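 Mixed mesencephalic neuron/glia cultures from E14 Sprague-Dawley rats, used at 7 days. Agent at 10 µM added 1 h before LPS 100 ng/mL; IL-1β and TNF-α in medium measured by ELISA after 5 h, n = 6.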

[4] = target: Proto-oncogene tyrosine-protein kinase Src (Rattus norvegicus) (UniProt Q9WUD9); experiment: Inhibition of Src in Sprague-Dawley rat primary mixed mesecephalic neuron/glial cells assessed as suppression of LPS-induced TNFalpha expression at 10 uM preincubated for 1 hr followed by LPS challenge measured after 5 hrs by ELISA; outline: as §2
[5] = target: Proto-oncogene tyrosine-protein kinase Src (Rattus norvegicus) (UniProt Q9WUD9); experiment: Inhibition of SRC in Sprague-Dawley rat primary mixed mesecephalic neuron/glial cells assessed as protection against LPS-induced dopaminergic neuro-toxicity by measuring TH expression at 10 uM preincubated for 1 hr followed by LPS challenge measured after 7 days by Western blot analysis
Outline: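 Mixed mesencephalic neuron/glia cultures from E14 Sprague-Dawley rats, used at 7 days. Agent at 10 µM added 1 h before LPS 100 ng/mL; TH measured by Western blot after 7 days, n = 4.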

[6] = Drug uptake in ICR mouse plasma at 50 mg/kg, ig after 5 mins by LC/MS/MS analysis; format: ADME, organism-based; details: in vivo, po
[7] = target: Proto-oncogene tyrosine-protein kinase Src (Rattus norvegicus) (UniProt Q9WUD9); experiment: Inhibition of Src in Sprague-Dawley rat primary mixed mesecephalic neuron/glial cells assessed as suppression of LPS-induced microglia activation by measuring Iba-1 expression at 10 uM preincubated for 1 hr followed by LPS challenge measured after 24 hrs
Mus musculus [8] = experiment: Hepatotoxicity in ICR mouse at 1000 mg/kg administered through oral gavage for 14 consecutive days; format: toxicity, organism-based; details: in vivo
Outline: (§3)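 Mice dosed by oral gavage at 250, 500 and 1000 mg/kg for 14 consecutive days. General condition monitored throughout; liver and kidney clinical chemistry assessed.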

[9] = target: Voltage-gated inwardly rectifying potassium channel KCNH2 (Homo sapiens, UniProt Q12809); experiment: Inhibition of human ERG by whole cell voltage clamp assay
Outline: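 Whole-cell voltage clamp. Internal solution: KCl 130 mM, MgCl2 1 mM, EGTA 5 mM, ATP-Mg 5 mM, HEPES 10 mM, pH 7.2. Bath: NaCl 137, CaCl2 1.8, KCl 4, MgCl2 1, glucose 5, HEPES 10 mM, pH 7.4. From a holding potential of −70 mV, 2-s steps to 50 mV in 10 mV increments every 15 s; tail current recorded on a 2-s step from +50 to −40 mV.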

[10] = Toxicity in ICR mouse assessed as mortality administered through oral gavage; format: organism-based; details: in vivo
Mus musculus [11] = experiment: Nephrotoxicity in ICR mouse at 1000 mg/kg administered through oral gavage for 14 consecutive days; format: toxicity, organism-based; details: in vivo; outline: as §3
[12] = AUC (0 to infinity) in ICR mouse blood at 50 mg/kg, ig up to 8 hrs by LC/MS/MS analysis; format: ADME, organism-based; set-up: dose 50 mg/kg, route […], time infinity; details: in vivo, po
Outline: (§4)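 Male ICR mice (22–25 g), fasted 16 h, single intragastric dose of 50 mg/kg. Blood and brain sampled at 5, 15, 30 min and 1, 2, 4, 8 h after decapitation. Plasma spun 4000 rpm 5 min; brain homogenised in saline and spun. Extracts run by LC/MS/MS on C18 columns at 30 °C, isocratic 70% acetonitrile (1% TFA)/30% water, 0.2 mL/min. Mean ± SD, n = 6.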

[13] = Half life in ICR mouse blood at 50 mg/kg, ig up to 8 hrs by LC/MS/MS analysis; format: ADME, organism-based; details: po; outline: as §4
[14] = Cmax in ICR mouse blood at 50 mg/kg, ig up to 8 hrs by LC/MS/MS analysis; format: ADME, organism-based; set-up: dose 50 mg/kg, route […]; details: po; outline: as §4
[15] = AUC (0 to infinity) in ICR mouse brain at 50 mg/kg, ig up to 8 hrs by LC/MS/MS analysis; format: ADME, organism-based; set-up: dose 50 mg/kg, route […], time infinity; details: in vivo, po, BLD = below limit of detection; outline: as §4
[16] = Cmax in ICR mouse brain at 50 mg/kg, ig up to 8 hrs by LC/MS/MS analysis; format: ADME, organism-based; set-up: dose 50 mg/kg, route […]; details: in vivo, po, BLD = below limit of detection; outline: as §4
[17] = target: Proto-oncogene tyrosine-protein kinase Src (Mus musculus) (UniProt P05480); experiment: Inhibition of Src signaling pathway in mouse BV2 cells assessed as suppression of LPS-induced NO release at 0.1 to 100 uM preincubated for 1 hr followed by LPS addition measured after 24 hrs relative to control by Griess assay; format: cell-based; details: BV-2; outline: as §1

Sequence of Proto-oncogene tyrosine-protein kinase Src (P05480 2-535 limits assumed): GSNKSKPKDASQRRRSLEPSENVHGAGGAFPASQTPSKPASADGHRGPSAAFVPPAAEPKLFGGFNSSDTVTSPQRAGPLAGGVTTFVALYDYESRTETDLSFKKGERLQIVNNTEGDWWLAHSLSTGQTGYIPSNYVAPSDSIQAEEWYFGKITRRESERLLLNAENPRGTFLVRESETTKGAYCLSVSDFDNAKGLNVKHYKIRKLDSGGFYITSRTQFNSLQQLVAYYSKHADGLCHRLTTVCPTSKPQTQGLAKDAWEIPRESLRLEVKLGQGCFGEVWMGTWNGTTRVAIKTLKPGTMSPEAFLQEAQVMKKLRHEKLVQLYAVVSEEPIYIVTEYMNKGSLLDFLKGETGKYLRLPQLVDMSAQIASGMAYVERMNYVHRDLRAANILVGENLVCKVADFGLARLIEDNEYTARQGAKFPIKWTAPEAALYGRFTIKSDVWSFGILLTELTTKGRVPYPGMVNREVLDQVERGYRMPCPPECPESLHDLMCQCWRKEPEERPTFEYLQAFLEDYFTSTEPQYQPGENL
Sequence of Proto-oncogene tyrosine-protein kinase Src (Mus musculus) (P05480 2-535 limits assumed): as above
Sequence of Proto-oncogene tyrosine-protein kinase Src (Rattus norvegicus) (Q9WUD9 2-536 limits assumed): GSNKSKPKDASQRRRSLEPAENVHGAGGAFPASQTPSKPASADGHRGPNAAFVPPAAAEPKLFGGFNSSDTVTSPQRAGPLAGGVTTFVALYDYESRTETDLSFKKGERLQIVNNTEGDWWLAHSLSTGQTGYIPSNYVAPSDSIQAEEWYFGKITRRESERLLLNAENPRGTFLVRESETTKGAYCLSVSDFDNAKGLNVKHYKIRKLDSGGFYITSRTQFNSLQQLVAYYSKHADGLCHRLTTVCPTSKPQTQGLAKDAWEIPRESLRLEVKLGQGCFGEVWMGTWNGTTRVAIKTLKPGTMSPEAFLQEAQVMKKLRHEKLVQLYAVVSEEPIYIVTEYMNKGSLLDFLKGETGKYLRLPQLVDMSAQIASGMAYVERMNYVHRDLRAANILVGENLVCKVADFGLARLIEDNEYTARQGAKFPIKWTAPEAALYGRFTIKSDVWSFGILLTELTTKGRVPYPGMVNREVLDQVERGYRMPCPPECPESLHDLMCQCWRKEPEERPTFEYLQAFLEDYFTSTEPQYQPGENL
Sequence of Voltage-gated inwardly rectifying potassium channel KCNH2 (Q12809 whole entry): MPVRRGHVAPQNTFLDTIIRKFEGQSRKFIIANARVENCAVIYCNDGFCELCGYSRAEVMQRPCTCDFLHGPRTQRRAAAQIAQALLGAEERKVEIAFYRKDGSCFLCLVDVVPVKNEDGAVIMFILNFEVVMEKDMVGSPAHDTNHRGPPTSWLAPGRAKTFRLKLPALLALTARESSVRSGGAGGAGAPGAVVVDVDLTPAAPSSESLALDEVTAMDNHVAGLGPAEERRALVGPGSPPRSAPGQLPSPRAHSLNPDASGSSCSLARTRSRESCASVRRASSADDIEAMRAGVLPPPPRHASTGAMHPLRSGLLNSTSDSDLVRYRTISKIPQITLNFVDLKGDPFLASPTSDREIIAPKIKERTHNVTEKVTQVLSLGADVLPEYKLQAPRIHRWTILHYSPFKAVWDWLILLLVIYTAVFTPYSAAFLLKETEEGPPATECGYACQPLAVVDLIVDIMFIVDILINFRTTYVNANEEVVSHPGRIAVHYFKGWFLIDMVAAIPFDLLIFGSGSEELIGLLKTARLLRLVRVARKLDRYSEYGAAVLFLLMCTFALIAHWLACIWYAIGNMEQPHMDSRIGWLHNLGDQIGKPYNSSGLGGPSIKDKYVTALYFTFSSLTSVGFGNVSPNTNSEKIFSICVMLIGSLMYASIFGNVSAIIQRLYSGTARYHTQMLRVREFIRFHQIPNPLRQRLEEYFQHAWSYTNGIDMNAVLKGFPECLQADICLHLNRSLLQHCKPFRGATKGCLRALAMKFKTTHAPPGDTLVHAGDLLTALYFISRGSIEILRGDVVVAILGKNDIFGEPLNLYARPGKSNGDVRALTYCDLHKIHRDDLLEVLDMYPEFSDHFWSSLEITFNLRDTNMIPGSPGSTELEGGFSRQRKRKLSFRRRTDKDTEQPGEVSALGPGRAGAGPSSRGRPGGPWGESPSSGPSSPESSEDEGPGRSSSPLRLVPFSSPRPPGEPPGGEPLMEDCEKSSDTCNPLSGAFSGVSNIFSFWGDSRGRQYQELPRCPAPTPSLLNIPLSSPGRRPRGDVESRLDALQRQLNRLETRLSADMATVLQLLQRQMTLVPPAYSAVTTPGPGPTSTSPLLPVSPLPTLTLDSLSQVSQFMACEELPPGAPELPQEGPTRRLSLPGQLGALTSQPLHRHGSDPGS

| Structure (SMILES) | IC50 [2] [µM] | further results |
| --- | --- | --- |
| O=C(CCCN1CCN(c2cccc(Cl)c2)CC1)c1c(O)cc(O)cc1O | – | inhibition [1]: < 50% |
| CC(C)NC(=O)c1c(O)cc(O)cc1O | 92.6 | – |
| CC(C)CC(=O)c1c(O)cc(O)cc1OCc1c(-c2ccccc2)no[n+]1[O-] | 8.5 | inhibition [3]: Active; inhibition [4]: Active; inhibition [5]: Active; Drug uptake [6]: Active; inhibition [7]: Active |
| CCCCNC(=O)c1c(O)cc(O)cc1O | 37.1 | – |
| COc1ccc(C(=O)CC(C)C)c(OCC(O)CNC(C)C)c1 (stereo not given) | – | inhibition [1]: < 50% |
| CN(CCCC(=O)c1c(O)cc(O)cc1O)C1CCCCC1 | 54.8 | – |
| COc1cc(OC)c(CNC(C)C)c(OC)c1 | – | inhibition [1]: < 50% |
| COc1cc(OC)c(CN[C@@H](C)C(=O)O)c(OC)c1 | 39.1 | – |
| O=C(CCCN1CCCCC1)c1c(O)cc(O)cc1O | 182 | – |
| COc1cc(O)cc(O)c1C(=O)CC(C)C | 5.8 | Activity (Mus musculus [8]): Toxic; inhibition [3]: Active; inhibition [4]: Active; inhibition [5]: Active; Drug uptake [6]: Active; inhibition (INH) [9]: Active; LD50 [10]: 2000 mg/kg; Activity (Mus musculus [11]): Toxic; inhibition [7]: Active |
| COc1cc(OC)c(C(=O)CC(C)C)c(OC[C@H](O)CNC(C)(C)C)c1 | – | inhibition [1]: < 50% |
| CCN1CCN(CC(=O)c2c(OC)cc(OC)cc2OC)CC1 | 22.7 | – |
| COc1cc(OC)c(CN[C@@H](CCC(=O)O)C(=O)O)c(OC)c1 | 8.4 | inhibition [3]: Active; inhibition [4]: Active; inhibition [5]: Active; AUC [12]: 3195.1 µg·L·h; half-life [13]: 1.1 h; Cmax [14]: 1640 ng/mL; AUC [15]: Bld; Cmax [16]: Bld; Drug uptake [6]: Active; inhibition [17]: Active; inhibition [7]: Active |
| CCCCC(=O)c1c(O)cc(O)cc1O | 11.2 | – |
| CC(C)CC(=O)c1c(O)cc(O)cc1OC[C@@H](O)CNC(C)C | – | inhibition [1]: < 50% |
| COc1cc(/C=C/C(=O)CC(=O)/C=C/c2ccc(O)c(OC)c2)ccc1O [CURCUMIN] | 2.2 | – |
| COc1cc(OC)c(C(=O)CN2CCOCC2)c(OC)c1 | 32.4 | – |
| COc1cc(OC)c(C(=O)CN2CCCCC2)c(OC)c1 | 24.9 | – |
| CC(C)CC(=O)c1c(O)cc(O)cc1OC[C@@H](O)CNC(C)(C)C | 24.1 | – |
| CC(C)CC(=O)c1c(O)cc(O)cc1OC[C@H](O)CNC(C)C | – | inhibition [1]: < 50% |
| COc1cc(OC)c(CN[C@@H](Cc2cnc[nH]2)C(=O)O)c(OC)c1 | – | inhibition [1]: < 50% |
| COc1cc(OC)c(CNCC(=O)O)c(OC)c1 | – | inhibition [1]: < 50% |
| CC(C)CC(=O)c1c(O)cc(O)cc1O | 50.6 to 50.7 | – |
| CC(C)CC(=O)c1ccc(O)cc1 | 90.7 | – |
| COc1cc(OC)c(C(=O)CN2CCN(C)CC2)c(OC)c1 | 95.3 | – |
| COc1cc(OC)c(CN[C@@H](Cc2ccccc2)C(=O)O)c(OC)c1 | – | inhibition [1]: < 50% |
| COc1ccc(C(=O)CC(C)C)c(O)c1 | 113 | – |
| COc1cc(OC)c(CN[C@@H](CC(=O)O)C(=O)O)c(OC)c1 | 14.4 | inhibition [17]: Active |
| CC(=O)c1c(O)cc(O)cc1O [2,4,6-TRIHYDROXYACETOPHENONE] | 195 | – |

Further lines, with some results ahead:

| IC50 [2] [µM] | Structure (SMILES) | further results |
| --- | --- | --- |
| 51.5 | COc1cc(O)c(C(=O)CC(C)C)c(OC)c1 | – |
| 41.3 | COc1cc(OC)c(C(=O)CC(C)C)c(OC[C@H](O)CNC(C)C)c1 | – |
| 40.9 | COc1ccc(C(=O)CC(C)C)c(OC[C@H](O)CNC(C)C)c1 | – |
| 84.8 | COc1cc(OC)c(C(=O)CC(C)C)c(OCC(O)CNC(C)C)c1 (stereo not given) | – |
| 11.2 | COc1cc(OC)c(C(=O)CC(C)C)c(OC[C@@H](O)CNC(C)(C)C)c1 | – |
| 138 | COc1ccc(C(=O)CC(C)C)c(OCC(O)CNC(C)(C)C)c1 (stereo not given) | – |
| 75 | COc1cc(OC)c(C(=O)CC(C)C)c(OCC(O)CNC(C)(C)C)c1 (stereo not given) | – |
| 28.2 | COc1ccc(C(=O)CC(C)C)c(OC[C@H](O)CNC(C)(C)C)c1 | – |
| 11.1 | COc1cc(OC)c(C(=O)CC(C)C)c(OC)c1 | – |
| 74 | CC(C)CC(=O)c1c(O)cc(O)cc1OCC(O)CNC(C)C (stereo not given) | – |
| 21.7 | CC(C)CC(=O)c1c(O)cc(O)cc1OCC(O)CNC(C)(C)C (stereo not given) | – |
| 53.8 | COc1ccc(C(=O)CC(C)C)c(OC[C@@H](O)CNC(C)(C)C)c1 | – |
| 138 | COc1cc(OC)c(C(=O)CC(C)C)c(OC[C@@H](O)CNC(C)C)c1 | – |
| 37.3 | CC(C)CC(=O)c1c(O)cc(O)cc1OC[C@H](O)CNC(C)(C)C | – |
| 25.6 | COc1ccc(C(=O)CC(C)C)c(OC[C@@H](O)CNC(C)C)c1 | – |

— ChEMBL document CHEMBL3860061, “A Novel Parkinson's Disease Drug Candidate with Potent Anti-neuroinflammatory Effects through the Src Signaling Pathway” (J Med Chem, 2016)
